According to ChEMBL document CHEMBL1153509, “2-O-beta-d-glucopyranosyl-sn-glycerol based analogues of sulfoquinovosyldiacylglycerols (SQDG) and their role in inhibiting Epstein-Barr virus early antigen activation” (Bioorg Med Chem, 2009):

Assays:
Raji [1] = experiment: Inhibition of 12-O-tetradecanoylphorbol-13-acetate-induced EBV-early antigen activation in human Raji cells assessed as early antigen induction at 1000 molar ratio after 48 hrs by conventional indirect immunofluorescence technique relative to TPA; assay type: cell-based; set-up: scale not given: the % may be the effect or the level left; settings: human gammaherpesvirus 4
How it was run: (§1)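 Raji cells (1×10^6/mL, RPMI 1640 plus 10% FCS) were incubated at 37 °C for 48 h in medium with 4 mM n-butyric acid, 32 pmol TPA in DMSO and test compound in DMSO, dosed as mol ratio to TPA. EA was detected by indirect immunofluorescence using high-titer EBV-positive NPC patient sera and FITC anti-human IgG, counting at least 500 cells. Runs were in triplicate. Results are expressed as % of the butyric acid plus TPA control (100%).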

Raji [2] = experiment: Inhibition of 12-O-tetradecanoylphorbol-13-acetate-induced EBV-early antigen activation in human Raji cells assessed as early antigen induction at 500 molar ratio after 48 hrs by conventional indirect immunofluorescence technique relative to TPA; assay type: cell-based; set-up: scale not given: the % may be the effect or the level left; settings: human gammaherpesvirus 4; how it was run: as §1
Raji [3] = experiment: Inhibition of 12-O-tetradecanoylphorbol-13-acetate-induced EBV-early antigen activation in human Raji cells assessed as early antigen induction at 100 molar ratio after 48 hrs by conventional indirect immunofluorescence technique relative to TPA; assay type: cell-based; set-up: scale not given: the % may be the effect or the level left; settings: human gammaherpesvirus 4; how it was run: as §1
Raji [4] = experiment: Inhibition of 12-O-tetradecanoylphorbol-13-acetate-induced EBV-early antigen activation in human Raji cells assessed as early antigen induction at 10 molar ratio after 48 hrs by conventional indirect immunofluorescence technique relative to TPA; assay type: cell-based; set-up: scale not given: the % may be the effect or the level left; settings: human gammaherpesvirus 4; how it was run: as §1
[5] = Cytotoxicity against human Raji cells assessed as cell viability at 1000 molar ratio after 48 hrs by trypan blue staining method; assay type: cell-based; settings: read-out: Activity
How it was run: (§2)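 Raji cells (1×10^6/mL) in RPMI 1640 with 10% fetal calf serum were incubated 48 h at 37 °C with 4 mM n-butyric acid, 32 pmol TPA in DMSO and test compound in DMSO. Compound doses were set as mol ratio to TPA. Viability was read by Trypan Blue staining 2 days after treatment.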

[6] = Cytotoxicity against human Raji cells assessed as cell viability at 500 molar ratio after 48 hrs by trypan blue staining method; assay type: cell-based; settings: read-out: Activity; how it was run: as §2
[7] = Cytotoxicity against human Raji cells assessed as cell viability at 100 molar ratio after 48 hrs by trypan blue staining method; assay type: cell-based; settings: read-out: Activity; how it was run: as §2
[8] = Cytotoxicity against human Raji cells assessed as cell viability at 10 molar ratio after 48 hrs by trypan blue staining method; assay type: cell-based; settings: read-out: Activity; how it was run: as §2
[9] = Inhibition of 12-O-tetradecanoylphorbol-13-acetate-induced EBV-early antigen activation in human Raji cells assessed per TPA after 48 hrs by conventional indirect immunofluorescence technique; assay type: cell-based, human gammaherpesvirus 4
How it was run: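 Raji cells (1×10^6/mL) were treated at 37 °C for 48 h with 4 mM n-butyric acid, 32 pmol TPA and test compound in DMSO. EA-positive cells were scored by indirect immunofluorescence (NPC patient sera, FITC anti-human IgG), at least 500 cells per run, in triplicate. IC50 was given as the compound/TPA mol ratio inhibiting 50% of the TPA-activated positive control.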

| SMILES | IC50 [9] [mol ratio/TPA] | Activity (Raji [1]) [%] | Activity (Raji [2]) [%] | Activity (Raji [3]) [%] | Activity (Raji [4]) [%] | viability at 48 h, 1000 molar ratio [5] [%] | viability at 48 h, 500 molar ratio [6] [%] | viability at 48 h, 100 molar ratio [7] [%] | viability at 48 h, 10 molar ratio [8] [%] |
| --- | --- | --- | --- | --- | --- | --- | --- | --- | --- |
| CCCCCCCCCCCCCCCCCC(=O)OCC(COC(=O)CCCCCCCCCCCCCCCCC)O[C@@H]1O[C@H](CS(=O)(=O)[O-])[C@@H](O)[C@H](O)[C@H]1O.[Na+] | 632 | 25.1 | 65.1 | 87.4 | 100 | 50 | 70 | 80 | 80 |
| CCCCCC(=O)OCCO[C@@H]1O[C@H](CO)[C@H](O)[C@H](O)[C@H]1O | 350 | 6.7 | 49.5 | 78.5 | 100 | 70 | 80 | 80 | 80 |
| CCCCCCCCCCCC(=O)OCC(COC(=O)CCCCCCCCCCC)O[C@@H]1O[C@H](CS(=O)(=O)[O-])[C@@H](O)[C@H](O)[C@H]1O.[Na+] | 581 | 23.4 | 62.6 | 85.2 | 100 | 50 | 70 | 80 | 80 |
| CCCCCC(=O)OCC(COC(=O)CCCCC)O[C@@H]1O[C@H](CO)[C@@H](O)[C@H](O)[C@H]1O | 327 | 9.3 | 46.8 | 76.9 | 100 | 60 | 70 | 80 | 80 |
| CCCCCCCCCCCC(=O)OCC(COC(=O)CCCCCCCCCCC)O[C@@H]1O[C@H](CO)[C@@H](O)[C@H](O)[C@H]1O | 402 | 13 | 52.4 | 80.5 | 100 | 60 | 70 | 80 | 80 |

Second part, led by results:

| IC50 [9] [mol ratio/TPA] | SMILES | Activity (Raji [1]) [%] | Activity (Raji [2]) [%] | Activity (Raji [3]) [%] | Activity (Raji [4]) [%] | viability at 48 h, 1000 molar ratio [5] [%] | viability at 48 h, 500 molar ratio [6] [%] | viability at 48 h, 100 molar ratio [7] [%] | viability at 48 h, 10 molar ratio [8] [%] |
| --- | --- | --- | --- | --- | --- | --- | --- | --- | --- |
| 484 | CCCCCCCCCCCCCCCCCC(=O)OCC(COC(=O)CCCCCCCCCCCCCCCCC)O[C@@H]1O[C@H](CO)[C@@H](O)[C@H](O)[C@H]1O | 16.2 | 57.8 | 82.8 | 100 | 60 | 70 | 80 | 80 |
| 37.3 | CCCCCC(=O)OC[C@H](CO)O[C@@H]1O[C@H](COC(=O)CCCCC)[C@@H](O)[C@H](O)[C@H]1O | 0 | 15.1 | 34.6 | 71.5 | 70 | 80 | 80 | 80 |
| 539 | CCCCCC(=O)OCC(COC(=O)CCCCC)O[C@@H]1O[C@H](CS(=O)(=O)[O-])[C@@H](O)[C@H](O)[C@H]1O.[Na+] | 20.3 | 60.5 | 84.3 | 100 | 50 | 70 | 80 | 80 |
